{"data": "Measurements pooled from the literature", "HDAC6": "Protein deacetylase HDAC6 (HDAC6, Homo sapiens, UniProt Q9UBN7)", "TNK1": "Non-receptor tyrosine-protein kinase TNK1 (TNK1, Homo sapiens, UniProt Q13470)", "note": "Lines come from different studies, so protocols differ."}
{"Compound": "CNc1ncc2c(/C=C/C(=O)N3CCC(OC)CC3)nn(Cc3cccc(C(F)(F)F)c3)c2n1", "target": "Dual specificity protein kinase TTK (TTK, Homo sapiens, UniProt P33981)", "assay": "enzyme activity, inhibitor, radiometric", "conditions": "1 µM", "measurement": "remaining activity", "value": "105%"}
{"Compound": "Cc1cc(OS(=O)(=O)Oc2cccc(C(C)C)c2)cc(C(=O)NO)c1", "target": "HDAC6", "assay": "enzyme activity, inhibitor, fluorescence", "conditions": "10 µM", "measurement": "inhibition", "value": "58%"}
{"Compound": "Cc1cc([C@@H](C)Nc2ccccc2C(=O)O)c2nc(N3CCC(F)(F)CC3)c(C#N)c(=O)n2c1", "target": "Serine/threonine-protein kinase PAK 2 (PAK2, Homo sapiens, UniProt Q13177)", "assay": "binding, competition with immobilised ligand", "conditions": "1 µM", "measurement": "remaining binding", "value": "100%"}
{"Compound": "COc1cc(-c2cncc3c2CN(C)Cc2cc(N4CCNCC4)ccc2-3)cc(OC)c1OC", "target": "Death-associated protein kinase 1 (DAPK1, Homo sapiens, UniProt P53355)", "assay": "enzyme activity, inhibitor", "conditions": "1 µM", "measurement": "remaining activity", "value": "101%"}
{"Compound": "Cc1c(OS(=O)(=O)Oc2ccc(C(C)(C)C)cc2)cccc1C(=O)NO", "target": "HDAC6", "assay": "enzyme activity, inhibitor, fluorescence", "conditions": "10 µM", "measurement": "inhibition", "value": "30%"}
{"Compound": "C=CC(=O)N1CCC(COCC(=O)N2CCN(c3nc(-c4cnc(N)nc4C(F)F)nc(N4CCOC[C@@H]4C)n3)CC2)CC1", "target": "Serine/threonine-protein kinase MAK (MAK, Homo sapiens, UniProt P20794)", "assay": "binding, competition with immobilised ligand", "conditions": "1 µM", "measurement": "remaining binding", "value": "100%"}
{"Compound": "Cc1c(OS(=O)(=O)Oc2ccc(-n3ccnc3)cc2)cccc1C(=O)NO", "target": "HDAC6", "assay": "enzyme activity, inhibitor, fluorescence", "conditions": "10 µM", "measurement": "inhibition", "value": "46%"}
{"Compound": "Cc1cc(NC(=O)c2cccc(NC(=O)/C=C/CN(C)C)c2)ccc1Nc1nccc(-c2cccnc2)n1", "target": "TNK1", "assay": "binding, competition with immobilised ligand", "conditions": "1 µM", "measurement": "remaining binding", "value": "57%"}
{"Compound": "C=CC(=O)N1C[C@@H](n2nc(C#Cc3c(F)cc4c(ncn4C4CC4)c3F)c(C(N)=O)c2NC)C[C@@H]1COC", "target": "TNK1", "assay": "enzyme activity, inhibitor, mobility shift", "conditions": "1 µM", "measurement": "inhibition", "value": "89.5%"}
{"Compound": "Cc1c(OS(=O)(=O)Oc2ccc(Oc3ccccc3)cc2)cccc1C(=O)NO", "target": "HDAC6", "assay": "enzyme activity, inhibitor, fluorescence", "conditions": "10 µM", "measurement": "inhibition", "value": "27%"}
{"Compound": "CCc1nn(C)c2nc(-c3ccc(C(=O)O)cc3)nc(NCc3ccc(F)cc3)c12", "target": "3',5'-cyclic-AMP phosphodiesterase 4D (PDE4D, Homo sapiens, UniProt Q08499)", "assay": "enzyme activity, inhibitor, radiometric", "conditions": "10 µM", "measurement": "inhibition", "value": "42.1%"}
{"Compound": "Cc1ncsc1-c1ccc(CNC(=O)[C@@H]2C[C@@H](O)CN2C(=O)[C@@H](NC(=O)CCCCCCCCNC(=O)CN2CCN(C(=O)c3ccc(Nc4nc(C5CC5)cn5c(-c6cn[nH]c6)cnc45)c(F)c3)CC2)C(C)(C)C)cc1", "target": "TNK1", "assay": "cell-free assay, competition with immobilised ligand", "conditions": "1 µM", "measurement": "inhibition", "value": "> 65%"}
